≈ marks a conversion by molar mass, not a printed value. Calls of active or inactive are those of the source. The rule behind the calls is not given here.
Assays:
Salmonella = experiment: Antibacterial activity against Salmonella schottmuelleri MB2837 assessed as growth inhibition; assay type: functional
Summary of the method: (§1)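 MIC (µg/mL) by in vitro growth inhibition in an assay system at pH 7.4. Tetracycline was run routinely to check medium, incubation conditions and inoculum virility.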

Pseudomonas aeruginosa [1] = experiment: Antibacterial activity against Pseudomonas aeruginosa MB418 assessed as growth inhibition; assay type: functional; summary of the method: as §1
Pseudomonas aeruginosa [2] = experiment: Antibacterial activity against Pseudomonas aeruginosa MB2245 assessed as growth inhibition; assay type: functional; summary of the method: as §1
[3] = tested on: Bordetella bronchiseptica; experiment: Antibacterial activity against Bordetella bronchiseptica MB3551 assessed as growth inhibition; assay type: functional; summary of the method: as §1
[4] = tested on: Bordetella bronchiseptica; experiment: Antibacterial activity against Bordetella bronchiseptica MB905 assessed as growth inhibition; assay type: functional; summary of the method: as §1
Pasteurella multocida = experiment: Antibacterial activity against Pasteurella multocida MB7 assessed as growth inhibition at 2 to 8 ug/mL; assay type: functional, organism-based
Streptococcus pyogenes = experiment: Antibacterial activity against Streptococcus pyogenes assessed as growth inhibition at 2 to 8 ug/mL; assay type: functional, organism-based
Bacillus subtilis = experiment: Antibacterial activity against Bacillus subtilis MB964 assessed as growth inhibition; assay type: functional; summary of the method: as §1
Escherichia coli = experiment: Antibacterial activity against Escherichia coli MB2884 assessed as growth inhibition; assay type: functional; summary of the method: as §1
Staphylococcus aureus [5] = experiment: Antibacterial activity against Staphylococcus aureus MB108 assessed as growth inhibition; assay type: functional; summary of the method: as §1
Proteus vulgaris = experiment: Antibacterial activity against Proteus vulgaris MB838 assessed as growth inhibition at 200 ug/mL; assay type: functional, organism-based
Staphylococcus aureus [6] = experiment: Antibacterial activity against Staphylococcus aureus MB2865 assessed as growth inhibition; assay type: functional; summary of the method: as §1
Klebsiella aerogenes = experiment: Antibacterial activity against Klebsiella aerogenes MB1503 assessed as growth inhibition; assay type: functional; summary of the method: as §1
[7] = tested on: Corynebacterium pseudodiphtheriticum; experiment: Antibacterial activity against Corynebacterium pseudodiphtheriticum assessed as growth inhibition at 2 to 8 ug/mL; assay type: functional, organism-based

Compound | MIC (Salmonella) [µg/mL] | MIC (Pseudomonas aeruginosa [1]) [µg/mL] | MIC (Pseudomonas aeruginosa [2]) [µg/mL] | MIC [3] [µg/mL] | MIC [4] [µg/mL] | growth inhibition (GI) (Pasteurella multocida) | growth inhibition (GI) (Streptococcus pyogenes) | MIC (Bacillus subtilis) [µg/mL] | MIC (Escherichia coli) [µg/mL] | MIC (Staphylococcus aureus [5]) [µg/mL] | growth inhibition (GI) (Proteus vulgaris) | MIC (Staphylococcus aureus [6]) [µg/mL] | MIC (Klebsiella aerogenes) [µg/mL] | growth inhibition (GI) [7]
CC1(C)C2CCC(C2)C1CCC(CCC1C2CCC(C2)C1(C)C)NCCCNCCCN.Cl (centres undefined) | 4 | 8 | 10 | 4 | 4 | Active | Active | 4 | 8 | 4 | inactive | 10 | 4 | inactive
CC1(C)C2CCC(C2)C1CCC(CCC1C2CCC(C2)C1(C)C)NCCNCCN.Cl (centres undefined) | 50 | 200 | > 200 | 4 | 4 | Active | Active | 6 | 4 | 6 | inactive | 6 | 10 | inactive
CC(C)(C)c1ccc(CCCC(CCCc2ccc(C(C)(C)C)cc2)NCCCNCCCN)cc1.Cl | 8 | 80 | 40 | 8 | 8 | Active | Active | 8 | 40 | 20 | inactive | 10 | 40 | inactive
Cl.NCCCNCCCNC(CCC1CCCCC1)CCC1CCCCC1 | 2 | 30 | 15 | 2 | 2 | Active | Active | 2 | 15 | 2 | inactive | 10 | 6 | inactive
Cl.NCCCNCCCNC(CCCCC1CCCCC1)CCCCC1CCCCC1 | 6 | 10 | 15 | 4 | 4 | Active | Active | 8 | 20 | 10 | inactive | 20 | 20 | inactive
CC(C)c1ccc(CCCC(CCCc2ccc(C(C)C)cc2)NCCCNCCCN)cc1.Cl | 10 | 15 | 40 | 10 | 10 | Active | Active | 6 | 40 | 20 | inactive | 20 | 20 | inactive
CC1(C)C2CCC(C2)C1CCC(CCC1C2CCC(C2)C1(C)C)NCCNCCNCCCN.Cl (centres undefined) | 6 | 60 | 60 | 30 | 6 | Active | Active | 6 | 10 | 20 | inactive | 6 | 10 | inactive
Cl.NCCCNCCCNC(CC1CCCCC1)CC1CCCCC1 | 4 | 60 | 40 | 6 | 4 | Active | Active | 10 | 40 | 30 | inactive | 40 | 8 | inactive
CC(C)C1CCC(CCC(CCC2CCC(C(C)C)CC2)NCCCNCCCN)CC1.Cl (centres undefined) | 20 | 60 | 60 | 10 | 10 | Active | Active | 6 | 50 | 20 | inactive | 40 | 50 | inactive
CN(C)[C@@H]1C(O)=C(C(N)=O)C(=O)[C@@]2(O)C(O)=C3C(=O)c4c(O)cccc4[C@@](C)(O)[C@H]3C[C@@H]12 [TETRACYCLINE] | 2 (≈ 4.5 µM) | 20 (≈ 45 µM) | 30 (≈ 67.5 µM) | 2 (≈ 4.5 µM) | 2 (≈ 4.5 µM) | Active | Active | 2 (≈ 4.5 µM) | 30 (≈ 67.5 µM) | 2 (≈ 4.5 µM) | inactive | 2 (≈ 4.5 µM) | 2 (≈ 4.5 µM) | inactive
CC1(C)C2CCC(C2)C1CCC(CCC1C2CCC(C2)C1(C)C)NCCCN1CCN(CCCN)CC1.Cl (centres undefined) | 6 | 200 | 200 | 8 | 4 | Active | Active | 8 | 20 | 6 | inactive | 20 | 4 | inactive
Cc1ccc(C(C)(C)C)cc1CCCC(CCCc1cc(C(C)(C)C)ccc1C)NCCNCCNCCN.Cl | 10 | 50 | 80 | 10 | 15 | Active | Active | 4 | 60 | 15 | inactive | 60 | 10 | inactive
CC1(C)C2CCC(C2)C1CCC(CCC1C2CCC(C2)C1(C)C)NCCNCCNCCN.Cl (centres undefined) | 4 | 50 | 30 | 10 | 4 | Active | Active | 4 | 8 | 4 | inactive | 30 | 8 | inactive
CN(CCCNCCCN)C(CCC1CCCCC1)CCC1CCCCC1.Cl | 1 | 8 | 20 | 4 | 6 | Active | Active | 4 | 8 | 10 | inactive | 30 | 4 | inactive
Cl.NCCCNCC(O)CNC(CCC1CCCCC1)CCC1CCCCC1 (centres undefined) | 4 | 20 | 8 | 4 | 4 |  |  | 4 | 8 | 8 |  | 15 | 6 | 
CC(C)c1ccc(CCC(CCc2ccc(C(C)C)cc2)NCCCNCCCN)cc1.Cl | 4 | 10 | 10 | 4 | 4 | Active | Active | 4 | 8 | 8 | inactive | 8 |  | inactive
